PPC-1+TRAIL kill: compounds killing PPC-1 cancer cells with TRAIL present, primary screen, TRAIL potentiator project, ATPLite luminescence, uHTS; PPC-1 cells + TRAIL, ATPLite viability luminescence; cell killing (% activity), % at 4 µM or 5 µM; hit rate 0.41% among 220,000; AID 1443, 2008;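 active = cell killing above 50% in the first pass at 4 µM, then a duplicate retest at 5 µM averaging 50% or more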;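 also: plate controls were cells with TRAIL plus DMSO for no effect and medium-only wells lacking cells for full effect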
APP 5'UTR act: activators of APP 5'UTR luciferase reporter, primary screen, SH-SY5Y cells. AID 1276, 2008. SH-SY5Y APP 5'UTR luciferase reporter, luminescence; zero percent = DMSO vehicle wells. hit rate 1% among 190,000. activation, % at 2 µM;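 active = activation above a set limit, based on mean plus 3 SD of controls, cut at about 140% in these data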
NF-kB expr up: activators of NF-kB expression in neurons, primary screen, cell-based, HTS | AID 1239, 2008 | human neuronal cells, NF-kB reporter expression; stronger effect = higher value | fold change at 12.5 µM | hit rate 1.6% among 190,000; in the data active = fold change above about 3.3
FLuc act counter: FLuc activators, initial screening, artefact control for FLuc-dependent activation tests, biochemical, ATPlite luminescence. Luciferin 4-monooxygenase (Photinus pyralis), P08659. ATPlite luciferase biochemical, 10 min; 0 = ATP-free wells, 1 = DMSO control. activation factor at 10 µM. 200,000 tested, under 10 active. AID 1027, 2008;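 active = luciferase activation factor, scaled between plate controls, of at least 2 with compound at 10 µM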
Target sequence (P08659 whole entry, looked up): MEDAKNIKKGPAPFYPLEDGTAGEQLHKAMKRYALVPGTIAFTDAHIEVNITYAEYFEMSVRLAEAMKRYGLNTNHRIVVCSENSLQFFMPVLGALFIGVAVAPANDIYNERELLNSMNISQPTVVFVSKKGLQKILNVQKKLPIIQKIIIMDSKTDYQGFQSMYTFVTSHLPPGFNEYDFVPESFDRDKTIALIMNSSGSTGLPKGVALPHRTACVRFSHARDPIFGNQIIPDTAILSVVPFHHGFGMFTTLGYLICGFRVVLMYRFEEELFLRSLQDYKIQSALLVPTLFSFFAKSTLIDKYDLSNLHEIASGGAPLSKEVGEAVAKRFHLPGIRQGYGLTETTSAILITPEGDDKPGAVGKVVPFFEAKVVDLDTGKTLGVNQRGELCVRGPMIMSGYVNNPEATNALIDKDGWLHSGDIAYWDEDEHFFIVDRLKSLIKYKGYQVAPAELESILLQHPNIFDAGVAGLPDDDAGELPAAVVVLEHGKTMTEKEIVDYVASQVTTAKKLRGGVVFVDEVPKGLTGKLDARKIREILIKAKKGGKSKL
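System: cell-free luciferase reagent; medium: PBS as buffer for the ATP substrate; doses: test compounds dosed from 2 mM stocks in 100% DMSO; incubation: 10 min, room temperature; measured by: luminescence from luciferase reaction; read-out: luciferase activation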
C8 TRAIL sens: viability loss with TRAIL in NB7+C8 cells, primary screen, TRAIL sensitizer project, cell-based, ATPlite luminescence. inhibition (viability loss, TRAIL sensitization), % at 10 µM. hit rate 1% among 360,000;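 active = compounds causing at least 50% loss of cell viability in the single-dose screen, relative to plate controls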
FLuc inh counter: firefly luciferase enzyme inhibitors, primary screen, artefact control for luciferase-based inhibitor screens, biochemical, luminescence, ATPLite; 10 min; hit rate 1.5% among 200,000; inhibition, % at 10 µM; AID 1006, 2008; Luciferin 4-monooxygenase (Photinus pyralis), P08659;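 active = inhibition above about 50% when tested at 10 µM, limit read from the data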
The depositor's hits bear a star; . = not tested or not shown. Sampled rows, rich in hits. Any-hit rate of the full collection: about 2.2%.

SMILES	PPC-1+TRAIL kill	APP 5'UTR act	NF-kB expr up	FLuc act counter	C8 TRAIL sens	FLuc inh counter
Cc1nc(NC(=S)NC(=O)c2ccco2)sc1C(=O)N(C)C	.	.	.	.	-13.3	.
Nc1nc(-c2ccccn2)nc(N)c1Cc1ccccc1F	0.1	33.1	1.71	0.4	29.0	57.0*
CN(CC(=O)Nc1ccc(N2CCOCC2)cc1)C(=O)CCNC(=O)c1ccc(Br)cc1	.	.	.	.	1.7	.
CC1(C(=O)N/N=C/c2c(F)c(F)c(F)c(F)c2F)CC1(Cl)Cl (stereo unspecified)	.	.	.	.	76.7*	.
CCN1CCN(c2ccc(S(=O)(=O)N3CCOCC3)cc2NC(=O)c2ccc(Cl)s2)CC1	.	.	.	.	-6.5	.
Cn1nc(C2CC2)cc1NC(=O)C1(C)CCN1C(=O)CCc1ccccc1 (stereo unspecified)	.	.	.	.	9.5	.
O=C1CC(C(=O)O)C(c2ccccc2)c2ccccc21 (stereo unspecified)	.	.	.	.	1.9	.
Cc1ccc(S(=O)(=O)N2CCN(CC(=O)Nc3ccccc3C(=O)NC3CC3)CC2)cc1	.	.	.	.	-10.0	.
C(=N\Nc1nc2ccccc2[nH]1)/c1ccc2c(c1)OCO2	21.6	148.6*	4.08*	0.5	3.8	54.9*
CCn1ccc(C(=O)Nc2ccc(Cl)cn2)n1	14.6	.	2.82	0.9	2.4	11.1
CCNc1nc(N)nc(-c2cc(Cl)ccc2O)n1	42.5	214.7*	6.84*	0.4	46.6	62.8*
COc1nc(C)ccc1-c1noc(-c2ccccn2)n1	31.3	23.7	4.22*	0.3	46.8	68.7*
COC(=O)c1ccccc1-c1c2ccc(=N)cc-2oc2cc(N)ccc12	.	.	.	.	22.1	.
O=C(Nc1ccc2c(c1)CCC2)c1ccccc1	30.0	171.7*	7.98*	0.4	40.9	62.2*
O=C(Nc1ccc(-c2nc3ccccc3[nH]2)cc1)c1ccco1	33.4	169.2*	2.58	0.4	40.4	57.7*
CCCC(=O)Nc1nc2ccc(C(=O)OCC)cc2s1	-6.4	60.8	2.27	0.9	-1.9	7.1
COc1ccccc1C(=O)Nc1ccc(-c2nnn(CC(=O)N3CCN(C(=O)c4ccco4)CC3)n2)cc1	5.5	6.0	0.87	0.8	5.7	18.5
Cc1ccc(C(=O)Nc2nnc(C)s2)cc1	18.0	85.8	2.78	0.4	47.6	58.5*
O=C(NCc1csc(-c2ccccc2)n1)c1cc(F)cc2c1OCOC2	7.1	.	.	.	5.2	.
CN1CCN(CC(=O)N2c3ccccc3C(C)(c3ccccc3)CC2(C)C)CC1 (stereo unspecified)	10.7	10.7	6.02*	1.1	-5.4	-8.2
O=C(c1ccncc1)N1CCN(c2cc(-c3ccccc3)nc3cc(-c4cccc(Cl)c4)nn23)CC1	.	.	.	.	70.2*	.
Fc1ccccc1Nc1nc2c(s1)CCc1ccccc1-2	19.3	164.3*	7.8*	0.9	.	12.6
CCOc1ccc(-c2cc(C(=O)NC3CCCCC3)[nH]n2)c(C)c1	.	.	.	.	12.0	.
Cc1cc(C)cc(CC(=O)N2CCC2(C)C(=O)NS(=O)(=O)c2cccc(OC(F)F)c2)c1 (stereo unspecified)	.	.	.	.	-19.2	.
Cc1cc(C(=O)CSc2nnnn2C)c(C)n1CCc1ccc(F)cc1	17.1	-6.1	1.63	1.1	-0.1	-9.0
SMILES	PPC-1+TRAIL kill	APP 5'UTR act	NF-kB expr up	FLuc act counter	C8 TRAIL sens	FLuc inh counter
O=C(N/N=C/c1ccc(F)cc1)c1cc(-c2ccco2)nc2ccccc12	6.2	0.8	1.41	0.5	50.4*	47.7
CCOC(=O)c1c(C)nc2c3ccccc3ccn12	24.8	160.3*	5.01*	0.5	49.6*	53.7*
O=C(Nc1ccc2c(c1)OCCO2)c1cccc(C(=O)Nc2ccc3c(c2)OCCO3)c1	.	.	.	.	15.9	.
CCCSCCCNC(=O)c1ccc(C)c(NC(=O)C2=C(C)OCCS2)c1	.	.	.	.	-6.9	.
CCn1c([N+](=O)[O-])nc2c1c(=O)[nH]c(=O)n2C	13.5	-0.8	4.81*	1	1.2	-2.6
COc1cc(C(=O)N=c2sc3ccccc3n2C)cc(OC)c1OC	13.5	19.0	1.02	1	0.6	-4.1
COc1c(OC(C)=O)ccc(/C=C/c2ccc3cccc(OCc4ccccc4)c3n2)c1[N+](=O)[O-]	20.6	37.0	1.02	0.8	49.4*	18.1
Cc1nn(-c2ccccc2)c(Cl)c1C(=O)N1CCN(c2ncnc3c2cnn3-c2ccccc2)CC1	32.0	12.7	0.32	1.1	73.1*	-8.0
CCOc1ccccc1C(=O)OCC(=O)Nc1cc(S(=O)(=O)N2CCOCC2)ccc1C	.	.	.	.	9.3	.
c1c2c(cc3sc(N4CCCCC4)nc13)OCO2	49.8	206.5*	3.82*	0.2	47.4*	80.4*
Cc1cn(CC(=O)NCC2CCCO2)c(=O)[nH]c1=O (stereo unspecified)	.	.	.	.	5.3	.
CN(C)CCCN(C(=O)c1ccc(S(=O)(=O)N2CCc3ccccc3C2)cc1)c1nc2ccc(F)cc2s1	.	.	.	.	84.8*	.
CC(=O)c1cnc2c(-c3ccc(Cl)cc3)c(C)nn2c1C	-3.2	6.7	1.33	1	-17.5	4.0
CCCCCn1nnnc1C1(C)CCC(=O)N1Cc1ccco1 (stereo unspecified)	.	.	.	.	2.5	.
COc1ccccc1N=Nc1nc(-c2ccccc2)c(-c2ccccc2)[nH]1	-1.5	-3.8	1.63	0.9	-4.7	5.1
O=S1(=O)[C@H]2C[C@@H]3C=C[C@]2(CN1Cc1ccc(C(F)(F)F)cc1)O3	6.7	.	.	.	-1.9	.
O=c1ccnc(SCCc2ccccc2)[nH]1	.	.	.	.	-9.4	.
CCOC(=O)N1CCN(C(=O)CCCn2c(=S)[nH]c3ccccc3c2=O)CC1	15.9	4.7	0.79	1	8.4	1.2
O=C(Nc1cccc(Cl)c1)c1ccc2c(c1)OCCO2	.	.	.	.	59.0*	.
CC(=O)Nc1ccc(SCC(=O)N2CCN(S(=O)(=O)c3ccccc3)CC2)cc1	.	.	.	.	5.9	.
Cc1ccc(/C(N)=N/OC(=O)/C=C/c2ccccc2)cc1	28.7	6.5	2.26	1	36.8	1.3
Cc1ccc(C(=O)/C=C/Nc2ccccn2)cc1	.	115.2	.	.	81.7*	.
COc1ccc(OCC(=O)NC2CCSc3ccccc32)cc1 (stereo unspecified)	.	.	.	.	-1.4	.
Cc1ccc(C(=O)C(C)OC(=O)c2ccccc2[N+](=O)[O-])cc1 (stereo unspecified)	18.8	172.9*	9.63*	0.3	31.4	65.4*
Cc1cc2ncc(-c3ncc(C(F)(F)F)cc3Cl)cn2n1	36.2	138.2*	0.91	0.3	57.7*	73.4*
O=C(/C=C/c1ccco1)Nc1cccnc1	10.5	10.1	.	0.7	15.0	33.4
CC(=O)NC12CC3CC(C1)CC(C(=O)OCC(=O)NC(=O)c1cccn1C)(C3)C2	10.3	0.5	1.08	1.1	15.9	-7.7
Oc1ccc(/C=N/Nc2cccc3cccnc23)c(O)c1	5.7	49.2	11.3*	0.8	19.3	22.8
CCOCC(=O)Nc1nc2ccc(OC)cc2s1	25.0	72.6	3.27	0.7	24.3	31.7

From PubChem
